Converted amounts (≈) assume the structure as drawn. The source made the active and inactive calls. The rule behind the calls is not given here.
What was measured:
[1] = tested on: Fusarium solani; assay: Antifungal activity against Fusarium solani MYA3636 after 48 hrs by two fold serial dilution method; format: functional; conditions: MYA3636, 48 h
Outline: (§1)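 Moulds grown on potato dextrose agar, 30 °C, 4 days; inoculum adjusted to about 5×10^3 CFU/mL. Two-fold serial dilutions in RPMI-1640 broth, 100 to 0.78 μg/mL final, mixed with equal volume of cell suspension; incubated 30 °C, 48 h. MIC = lowest concentration inhibiting growth, judged visually and by OD530.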

[2] = tested on: Candida albicans; assay: Antifungal activity against Candida albicans ATCC90028 after 24 hrs by two fold serial dilution method; format: functional; conditions: ATCC90028, 24 h
Outline: (§2)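 Candida grown on Sabouraud dextrose agar at 35 °C for 24 h, adjusted to ~5×10^3 CFU/mL. Two-fold dilutions from 100 to 0.78 μg/mL in Sabouraud dextrose broth, incubated at 35 °C for 24 h. MIC is the lowest concentration inhibiting growth by eye and by OD600. CLSI-based with minor modifications.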

[3] = tested on: Aspergillus flavus; assay: Antifungal activity against Aspergillus flavus TCC MYA3631 after 48 hrs by two fold serial dilution method; format: functional; conditions: TCC MYA3631, 48 h; outline: as §1
[4] = tested on: Candida albicans; assay: Antifungal activity against drug resistant Candida albicans DF2672R after 24 hrs by two fold serial dilution method; format: functional; outline: as §2
[5] = tested on: Candida albicans; assay: Antifungal activity against Candida albicans ATCC24433 after 24 hrs by two fold serial dilution method; format: functional; conditions: ATCC24433, 24 h; outline: as §2
[6] = tested on: Candida albicans; assay: Antifungal activity against Candida albicans DF1976R after 24 hrs by two fold serial dilution method; format: functional; outline: as §2
[7] = tested on: Fusarium solani; assay: Antifungal activity against Fusarium solani 52628 after 48 hrs by two fold serial dilution method; format: functional; conditions: Fusarium solani, 52628, 48 h; outline: as §1
[8] = tested on: Fusarium solani; assay: Antifungal activity against Fusarium solani 46492 after 48 hrs by two fold serial dilution method; format: functional; conditions: Fusarium solani, 46492, 48 h; outline: as §1
[9] = tested on: Fusarium oxysporum; assay: Antifungal activity against Fusarium oxysporum 64530 after 48 hrs by two fold serial dilution method; format: functional; conditions: Fusarium oxysporum, 64530, 48 h; outline: as §1
[10] = tested on: Fusarium oxysporum; assay: Antifungal activity against Fusarium oxysporum MYA3461 after 48 hrs by two fold serial dilution method; format: functional; conditions: MYA3461, 48 h; outline: as §1
[11] = tested on: Candida albicans; assay: Antifungal activity against Candida albicans ATCC11651 after 24 hrs by two fold serial dilution method; format: functional; conditions: ATCC11651, 24 h; outline: as §2
[12] = tested on: Aspergillus brasiliensis; assay: Antifungal activity against Aspergillus brasiliensis TCC16404 after 48 hrs by two fold serial dilution method; format: functional; conditions: TCC16404, 48 h; outline: as §1
[13] = tested on: Aspergillus fumigatus; assay: Antifungal activity against Aspergillus fumigatus TCC MYA3626 after 48 hrs by two fold serial dilution method; format: functional; conditions: TCC MYA3626, 48 h; outline: as §1
[14] = tested on: Fusarium solani; assay: Antifungal activity against Fusarium solani 62877 after 48 hrs by two fold serial dilution method; format: functional; conditions: Fusarium solani, 62877, 48 h; outline: as §1
[15] = tested on: Candida albicans; assay: Antifungal activity against Candida albicans ATCC 10231 after 24 hrs by two fold serial dilution method; format: functional; conditions: ATCC 10231, 24 h; outline: as §2
[16] = tested on: Aspergillus fumigatus; assay: Antifungal activity against Aspergillus fumigatus TCC 90906 after 48 hrs by two fold serial dilution method; format: functional; conditions: TCC 90906, 48 h; outline: as §1
[17] = tested on: Aspergillus flavus; assay: Antifungal activity against Aspergillus flavus TCC 204304 after 48 hrs by two fold serial dilution method; format: functional; conditions: TCC 204304, 48 h; outline: as §1
[18] = tested on: Candida albicans; assay: Fungicidal activity against drug resistant Candida albicans DF2672R at 8 times MIC after 4 hrs by time kill assay relative to control; format: functional
Outline: (§3)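 Cells at 10^5–10^6 CFU/mL exposed to 1×, 2×, 4× or 8× MIC at 35 °C. Samples taken at 0.5, 1, 2, 4, 8 and 24 h, serially diluted in PBS and plated on SDA. CFU counted after 24 h at 35 °C; biological replicates.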

[19] = Selectivity index, ratio of HC50 for New Zealand white rabbit RBC to MIC for Candida albicans ATCC 10231
[20] = tested on: Candida albicans; assay: Synergistic antifungal activity against drug resistant Candida albicans DF2672R after 24 hrs in presence of terbinafine by checkerboard assay; format: functional
Outline: (§4)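 Checkerboard combination of each compound with a second antifungal, following a previously reported procedure. FIC = MIC of A in combination/MIC of A alone + MIC of B in combination/MIC of B alone.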

[21] = tested on: Bacillus cereus; assay: Antibacterial activity against Bacillus cereus ATCC11778 by two fold serial dilution method; format: functional
Outline: (§5)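 Broth microdilution (CLSI, minor modifications) in Sabouraud dextrose, Mueller−Hinton or RPMI 1640 broth; two-fold serial dilutions of compound from stock to final 100 to 0.78 μg/mL. MIC taken as lowest concentration giving no visible growth.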

[22] = tested on: Klebsiella pneumoniae; assay: Antibacterial activity against Klebsiella pneumoniae DM4299 by two fold serial dilution method; format: functional; outline: as §5
[23] = tested on: Candida albicans; assay: Fungicidal activity against drug resistant Candida albicans DF2672R after 0.5 to 24 hrs by time kill assay; format: functional; outline: as §3
[24] = tested on: Staphylococcus aureus; assay: Antibacterial activity against methicillin resistant Staphylococcus aureus DM9808R by two fold serial dilution method; format: functional
Outline: (§6)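 Broth microdilution per CLSI guidelines with minor modifications, run in Mueller−Hinton broth; MIC is the lowest concentration giving no visible growth.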

[25] = tested on: Candida albicans; assay: Ratio of MIC against drug resistant Candida albicans DF2672R measured after 30 passages to MIC against drug resistant Candida albicans DF2672R measured before 30 passages by two fold serial dilution method; format: functional
Outline: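 Serial passage: cells from duplicate tubes at 0.5× MIC adjusted to ~5×10^3 CFU/mL and used as the inoculum for the next broth microdilution MIC, 24 h at 35 °C. Repeated for 27–30 passages, with biological replicates.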

[26] = tested on: Staphylococcus aureus; assay: Antibacterial activity against methicillin resistant Staphylococcus aureus DM21455 by two fold serial dilution method; format: functional; outline: as §6
[27] = tested on: Lipid bilayer; assay: Induction of membrane permiablization in calcein loaded DOPC/DOPE/PI large unilamellar vesicles assessed as calcein leakage at 1:4 compound to lipid ratio after 1 to 2 hrs by fluorescence assay relative to control
Outline: (§7)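 LUVs (DOPC/DOPE/PI 2:1:1 with 15 wt % ergosterol, about 100 nm) made by film hydration and extrusion, loaded with 80 mM calcein in HEPES buffer pH 7.4. Free dye removed by G-50 column. Compound added in 0.5% DMF at 50 μM final phospholipid. Emission read at 520 nm (excitation 490 nm); leakage normalized to 1% Triton X-100.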

[28] = tested on: Lipid bilayer; assay: Induction of membrane permiablization in calcein loaded DOPC/DOPE/PI large unilamellar vesicles assessed as calcein leakage at 1:8 compound to lipid ratio after 1 to 2 hrs by […] fluorescence assay relative to control; outline: as §7
[29] = tested on: Candida albicans; assay: Synergistic antifungal activity against drug resistant Candida albicans DF2672R after 24 hrs in presence of miconazole by checkerboard assay; format: functional; outline: as §4
[30] = tested on: Candida albicans; assay: Synergistic antifungal activity against drug resistant Candida albicans DF2672R after 24 hrs in presence of itraconazole by checkerboard assay; format: functional; outline: as §4
[31] = tested on: Staphylococcus aureus; assay: Antibacterial activity against Staphylococcus aureus DM4001R by two fold serial dilution method; format: functional; outline: as §5
[32] = tested on: Candida albicans; assay: Synergistic antifungal activity against drug resistant Candida albicans DF2672R after 24 hrs in presence of natamycin by checkerboard assay; format: functional; outline: as §4
[33] = tested on: Pseudomonas aeruginosa; assay: Antibacterial activity against Pseudomonas aeruginosa DM23155 by two fold serial dilution method; format: functional; outline: as §5
[34] = tested on: Candida albicans; assay: Synergistic antifungal activity against drug resistant Candida albicans DF2672R after 24 hrs in presence of amphotericin B by checkerboard assay; format: functional; outline: as §4
[35] = Cytotoxicity against human corneal fibroblasts assessed as cell viability up to 100 uM after 4 hrs by LDH assay relative to control; format: cell-based, Corneal fibroblast; conditions: read-out: Activity
Outline: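 LDH release assay on human corneal fibroblasts seeded at 10000 cells per well, exposed to a range of compound concentrations up to 100 μM. 1% Triton X-100 served as positive control and 0.5% DMSO as negative control; biological replicates.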

[36] = tested on: Candida albicans; assay: Induction of membrane permiablization in drug resistant Candida albicans DF2672R at 4 times MIC after 1 to 2 hrs by SYTOX green dye based spectrofluorometric assay; format: functional
Outline: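 Overnight cultures washed and resuspended in PBS at OD600 0.2, then loaded with 0.3 μM SYTOX Green in the dark. After the signal stabilised, compound in PBS/DMF was added (final DMF 0.5%; 0.5% DMF as control). Fluorescence (ex 504/em 523 nm) followed continuously for 1–2 h; biological replicates.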

[37] = tested on: Candida albicans; assay: Synergistic antifungal activity against drug resistant Candida albicans DF2672R after 24 hrs in presence of posaconazole by checkerboard assay; format: functional; outline: as §4

CC[C@H](C)C[C@H](C)CCCCCCCCC(=O)N[C@H]1C[C@@H](O)[C@@H](NCCN)NC(=O)[C@@H]2[C@@H](O)CCN2C(=O)[C@H]([C@H](O)CCN)NC(=O)[C@H]([C@H](O)[C@@H](O)c2ccc(O)cc2)NC(=O)[C@@H]2C[C@@H](O)CN2C(=O)[C@H]([C@@H](C)O)NC1=O [CASPOFUNGIN]
MIC [1]: > 50 µg/mL
MIC [2]: 0.1 µg/mL (≈ 0.0915 µM)
MIC [3]: > 50 µg/mL
MIC [4]: 0.2 µg/mL (≈ 0.183 µM)
MIC [5]: 0.2 µg/mL (≈ 0.183 µM)
MIC [6]: 0.2 µg/mL (≈ 0.183 µM)
MIC [7]: > 50 µg/mL
MIC [8]: > 50 µg/mL
MIC [9]: > 50 µg/mL
MIC [10]: > 50 µg/mL
MIC [11]: 0.2 µg/mL (≈ 0.183 µM)
MIC [12]: > 50 µg/mL
MIC [13]: > 50 µg/mL
MIC [14]: > 50 µg/mL
MIC [15]: 0.1 µg/mL (≈ 0.0915 µM)
MIC [16]: > 50 µg/mL
MIC [17]: > 50 µg/mL

CCCCN(CCCC)CC(O)COc1cc2oc3cc(OCC(O)CN(CCCC)CCCC)c(OC)c(CC=C(C)C)c3c(=O)c2c(O)c1CC=C(C)C (centres undefined)
MIC [1]: 3.13 µg/mL (≈ 4.01 µM)
Activity [18]: 99.9%
Selectivity Index [19]: > 128
fractional inhibitory concentration index (FICI) [20]: 0.29
MIC [2]: 3.13 µg/mL (≈ 4.01 µM)
MIC [21]: > 50 µg/mL
MIC [3]: 12.5 µg/mL (≈ 16 µM)
MIC [22]: > 50 µg/mL
MIC [4]: 3.13 µg/mL (≈ 4.01 µM)
MIC [5]: 3.13 µg/mL (≈ 4.01 µM)
Activity [23]: Dose-dependent effect
MIC [6]: 3.13 µg/mL (≈ 4.01 µM)
MIC [7]: 6.25 µg/mL (≈ 8 µM)
MIC [8]: 6.25 µg/mL (≈ 8 µM)
MIC [9]: 6.25 µg/mL (≈ 8 µM)
MIC [10]: 3.13 µg/mL (≈ 4.01 µM)
MIC [24]: > 50 µg/mL
Ratio [25]: 2
MIC [26]: > 50 µg/mL
MIC [11]: 3.13 µg/mL (≈ 4.01 µM)
Activity [27]: 55.4%
Activity [28]: 25.8%
fractional inhibitory concentration index (FICI) [29]: 0.81
fractional inhibitory concentration index (FICI) [30]: 0.63
MIC [31]: > 50 µg/mL
fractional inhibitory concentration index (FICI) [32]: 0.91
MIC [12]: 3.13 µg/mL (≈ 4.01 µM)
MIC [13]: 6.25 µg/mL (≈ 8 µM)
MIC [14]: 6.25 µg/mL (≈ 8 µM)
MIC [33]: > 50 µg/mL
MIC [15]: 3.13 µg/mL (≈ 4.01 µM)
fractional inhibitory concentration index (FICI) [34]: 0.64
viability at 4 h [35]: > 99%
Activity [36]: Active
MIC [16]: 12.5 µg/mL (≈ 16 µM)
MIC [17]: 12.5 µg/mL (≈ 16 µM)
fractional inhibitory concentration index (FICI) [37]: 0.91

— ChEMBL document CHEMBL4028907, “Semisynthesis and Biological Evaluation of Xanthone Amphiphilics as Selective, Highly Potent Antifungal Agents to Combat Fungal Resistance” (J Med Chem, 2017)
